Tests used:
Format in all cases: functional
NCI-H460 = experiment: Cytotoxicity against human NCI-H460 cells after 48 hrs by SRB assay; settings: NCI-H460, 48 h
How it was run: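 NCI-H460 cells were plated at 0.75 × 10⁴ cells/mL to keep growth exponential, left overnight to attach, and treated for 48 h at 37 °C in humidified 5% CO₂, with DMSO vehicle controls at up to 0.25%. Readout was SRB staining of in-situ-fixed cells, with solubilized dye measured at 492 nm. GI₅₀ (50% net growth inhibition) came from dose–response curves in duplicate.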

CNS cell = experiment: Cytotoxicity against human CNS cells after 48 hrs by SRB assay
How it was run: (§1)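 Cells were seeded at 1.5 × 10⁵ cells/mL (MCF-7 and SF-268) so growth stayed exponential, attached overnight, then were exposed to compound for 48 h at 37 °C in humidified 5% CO₂. Untreated controls received DMSO vehicle at up to 0.25%. Cells were fixed in situ and stained with SRB; the bound dye was solubilized and read at 492 nm. GI₅₀ (50% inhibition of net growth) came from dose–response curves, run in duplicate.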

MCF7 = experiment: Cytotoxicity against human MCF7 cells after 48 hrs by SRB assay; settings: MCF7, 48 h; how it was run: as §1

| Compound | GI50 (NCI-H460) | GI50 (CNS cell) | GI50 (MCF7) |
| --- | --- | --- | --- |
| O=c1oc(-c2ccc(F)cc2)cc2c1sc1ccccc12 | > 25 µM | > 25 µM | > 25 µM |
| COc1ccc2c(c1)sc1c(=O)oc(-c3ccc(F)cc3)c(I)c12 | > 150 µM | > 150 µM | > 150 µM |
| COc1ccc(-c2oc(=O)c3sc4ccccc4c3c2I)cc1 | > 150 µM | > 150 µM | > 150 µM |
| O=c1oc(-c2ccccc2)cc2c1sc1ccccc12 | > 112 µM | > 112 µM | > 112 µM |
| COc1ccc2c(c1)sc1c(=O)oc(-c3ccccc3)cc12 | > 75 µM | > 75 µM | > 75 µM |
| O=c1oc(-c2ccccc2F)cc2c1sc1ccccc12 | 15.5 µM | 12.4 µM | 19.4 µM |
| COC(=O)c1sc2ccccc2c1C#Cc1ccccc1 | 58.9 µM | 64.7 µM | 71.6 µM |
| O=c1oc(-c2ccc(F)cc2)c(I)c2c1sc1ccccc12 | 35.8 µM | 20.7 µM | 25.2 µM |
| COc1ccc(-c2cc3c(sc4ccccc43)c(=O)o2)cc1 | > 75 µM | > 75 µM | > 75 µM |
| COC(=O)c1sc2ccccc2c1C#Cc1ccc(F)cc1 | 56.2 µM | 76.1 µM | 60.6 µM |
| COc1cccc2c1C(=O)c1c(O)c3c(c(O)c1C2=O)C[C@@](O)(C(=O)CO)C[C@@H]3O[C@H]1C[C@H](N)[C@H](O)[C@H](C)O1 [DOXORUBICIN] | 0.094 µM | 0.094 µM | 0.0428 µM |
| COc1ccc2c(c1)sc1c(=O)oc(-c3ccc(F)cc3)cc12 | 118 µM | 28.9 µM | 109 µM |
| COC(=O)c1sc2cc(OC)ccc2c1C#Cc1ccccc1 | 42.3 µM | 54.9 µM | 79.6 µM |
| COC(=O)c1sc2ccccc2c1C#Cc1ccccc1F | 30.2 µM | 25.7 µM | 40.9 µM |
| COC(=O)c1sc2cc(OC)ccc2c1C#Cc1ccc(F)cc1 | 10.1 µM | 20.9 µM | 12.6 µM |
| COC(=O)c1sc2cc(OC)ccc2c1C#Cc1ccccc1F | 10.3 µM | 7.2 µM | 11.4 µM |
| COc1ccc2c(c1)sc1c(=O)oc(-c3ccccc3F)c(I)c12 | 10.9 µM | 11.3 µM | 11.9 µM |
| COC(=O)c1sc2ccccc2c1C#Cc1ccc(OC)cc1 | 103 µM | > 150 µM | 90.6 µM |

— ChEMBL document CHEMBL1158368, “Synthesis of novel 3-(aryl)benzothieno[2,3-c]pyran-1-ones from Sonogashira products and intramolecular cyclization: Antitumoral activity evaluation” (2009)
